A short description of data set [1]: folding enthalpy; higher = less favourable; fluorescence melt of hairpins on a sequencing array, two-state fit. Conditions: sodium 0.088 M. The essentials: (§1)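 In 50 mM Na-HEPES pH 8.0 containing 25 mM NaCl, hairpins from the library on a sequenced MiSeq flow cell were imaged for Cy3 fluorescence at 2.5 °C steps up to 60 °C, with Cy3 and quencher oligos annealed. After normalisation to pre-quench Cy3 and to control constructs, two-state fits with bootstrapping gave melting temperature and folding enthalpy. Four replicates were combined by inverse-variance weighting, and fitted temperatures were shifted up by 9.35 °C to match UV melts.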

Data set [2] is described as follows: melting temperature; fluorescence melt of hairpins on a sequencing array, two-state fit, raised by 9.35 °C to match UV melts. The conditions noted are these: sodium 0.088 M. The essentials:
as §1

As for GTATCGGGAAACCGACAC ((.((((....)))).)), in data set [1], the folding enthalpy was -19.5 kcal/mol. Further, the Tm in data set [2] worked out at 39.3 °C.
For GTATCGGGAAACCGATGC (.(((((....))))).) the same measures were -22.2 kcal/mol and 53.3 °C.
Turning to GTATCGGGAAACTGGTAC (((.(.(....).).))), the folding enthalpy in data set [1] is -17.8 kcal/mol. For the same sequence, the Tm in data set [2] worked out at 32.3 °C.
Regarding GTATCTCGAAAGAGTAC (((.(((....)))))), in data set [1], the folding enthalpy was -23.5 kcal/mol. In data set [2], the Tm worked out at 39.7 °C.
As to GTATCTGGAAACAGGTAC (((.(((....))).))), the folding enthalpy in data set [1] is -36.2 kcal/mol. In addition, the Tm in data set [2] was 42.7 °C.
For GTATGAGAAATCATAC ((((((....)))))), the folding enthalpy in data set [1] is -31.4 kcal/mol. For the same sequence, the Tm in data set [2] came out at 44.4 °C.
For GTATGAGGAAACTCACAC ((.((((....)))).)) the same measures were -14.5 kcal/mol and 29.4 °C.
GTATGAGGAAACTTATAC ((((.((....)).)))): the folding enthalpy in data set [1] is -25.7 kcal/mol. Further, in data set [2], the Tm came out at 31.2 °C.
As to GTATGCACGAAAGTGTAC (((..(((....)))))), in data set [1], the folding enthalpy was -9.37 kcal/mol. Moreover, in data set [2], the Tm is 31.1 °C.
As for GTATGCGAAAGCACCTAC ((((((....)))..))), the folding enthalpy in data set [1] is -5.96 kcal/mol. For the same sequence, in data set [2], the Tm was 22.1 °C.
The like results for GTATGCGAAAGCACTTAC ((((((....)))..))) were, in that order, -13.1 kcal/mol and 35.1 °C.
For GTATGCGAAAGCATAC ((((((....)))))) the same measures were -28.3 kcal/mol and 69.2 °C.
For GTATGCGAAAGCATATAC ((((((....)))..))), the folding enthalpy in data set [1] is -11 kcal/mol. For the same sequence, the Tm in data set [2] worked out at 42.2 °C.
The like results for GTATGCTCGAAAGAGTAC (((..(((....)))))) were, in that order, -10.5 kcal/mol and 26.7 °C.
As to GTATGGGGAAACCTATAC ((((.((....)).)))), the folding enthalpy in data set [1] was -30.3 kcal/mol. Further, in data set [2], the Tm turned out to be 38.4 °C.
As for GTATGTGGAAACATATAC ((((.((....)).)))), in data set [1], the folding enthalpy is -23.1 kcal/mol. Also, the Tm in data set [2] is 37.2 °C.
For the sequence GTATTACGAAAGTATTAC (((.(((....))).))), the folding enthalpy in data set [1] was -28.4 kcal/mol. For the same sequence, the Tm in data set [2] is 34.8 °C.
Regarding GTATTAGGAAACTAATAC (((((((....))))))), the folding enthalpy in data set [1] was -38 kcal/mol. Moreover, in data set [2], the Tm stood at 46.3 °C.
For the sequence GTATTCCGAAAGGATAC (((.(((....)))))), the folding enthalpy in data set [1] was -19.7 kcal/mol. Moreover, the Tm in data set [2] worked out at 38.9 °C.
As for GTATTCGAAAGAATAC ((((((....)))))), the folding enthalpy in data set [1] was -35.7 kcal/mol. In data set [2], the Tm turned out to be 54.6 °C.
The like results for GTATTCGAAAGAATATAC ((((((....)))..))) were, in that order, -13.8 kcal/mol and 33.5 °C.
For GTATTCGGAAACGAGTAC (((.(((....))).))) the same measures were -28.6 kcal/mol and 43.6 °C.
For GTATTGAAAAATAC (((((....))))) the same measures were -15.3 kcal/mol and 33.1 °C.
GTATTGGGAAACCGATAC ((((.((....)).)))): the folding enthalpy in data set [1] was -35.7 kcal/mol. Also, in data set [2], the Tm came out at 43.6 °C.
The like results for GTATTTCGAAAGAATAC (((.(((....)))))) were, in that order, -14.1 kcal/mol and 31.1 °C.
For GTATTTGGAAACAAGTAC (((.(((....))).))) the same measures were -20.6 kcal/mol and 35.7 °C.
The like results for GTATTTGGAAACGAATAC (((((.(....).))))) were, in that order, -30.2 kcal/mol and 35.8 °C.
Consider GTCAAAACGAAAGTTGAC (((..(((....)))))), for which, in data set [1], the folding enthalpy is -24.4 kcal/mol. Besides, the Tm in data set [2] was found to be 40.5 °C.
The like results for GTCAAACGAAAGTTAGAC (((.(((....))).))) were, in that order, -29.5 kcal/mol and 44.9 °C.
On to GTCAAAGAAATTTGAC ((((((....)))))), for which the folding enthalpy in data set [1] was -29.1 kcal/mol. Also, in data set [2], the Tm amounted to 45 °C.

Source of the values: the array DNA melting data of Ke et al. (doi:10.1101/2024.01.08.574731).
